Results as given in ChEMBL document CHEMBL1649529, “Identifying exposure targets for treatment of staphylococcal pneumonia with ceftobiprole” (Antimicrob Agents Chemother, 2009).
≈ marks a conversion by molar mass, not a printed value.

How the values were obtained:
[1] = Drug level in plasma of healthy human at 500 mg, iv administered as 2-h infusion every 8 h after 6 hrs
[2] = Fraction unbound in mouse plasma; type: ADME, cell-free
Staphylococcus aureus [3] = assay: Antibacterial activity against community-acquired methicillin-resistant Staphylococcus aureus clinical isolates; type: functional
Outline: (§1)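 MICs determined by CLSI dilution methodology for aerobically growing bacteria; the active drug, not the prodrug, was used for in vitro testing.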

[4] = Drug level in epithelial lining fluid of healthy human at 500 mg, iv administered as 2-h infusion every 8 h after 2.5 hrs; conditions: read-out: Drug uptake
[5] = Drug level in plasma of healthy human at 500 mg, iv administered as 2-h infusion every 8 h after 8 hrs
[6] = Drug level in epithelial lining fluid of healthy human at 500 mg, iv administered as 2-h infusion every 8 h after 8 hrs; conditions: read-out: Drug uptake
[7] = Plasma protein binding in mouse; type: ADME, cell-free; conditions: read-out: PPB (converted)
[8] = AUC in epithelial lining fluid of healthy human at 500 mg, iv administered as 2-h infusion every 8 h; conditions: in vivo
[9] = Drug level in plasma of healthy human at 500 mg, iv administered as 2-h infusion every 8 h after 2.5 hrs
[10] = AUC in epithelial lining fluid of mouse; type: ADME, tissue-based
Outline: (§2)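 Neutropenic (cyclophosphamide) female BALB/c mice were infected with S. aureus in 3% mucin by aspiration. At 6 h they received single sc doses of prodrug (1.0–25.0 mg/kg, in sterile water). Plasma was sampled at 0.25–4 h (6 mice per time point) and BAL at 0.25–4 h. Samples were citrate-stabilized and assayed by HPLC (LOQ 0.01 mg/liter), with urea correction for ELF. AUCs came from a 9,999-subject simulation.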

[11] = Volume of distribution in epithelial lining fluid of healthy human at 500 mg, iv administered as 2-h infusion every 8 h; conditions: in vivo
[12] = Drug level in plasma of healthy human at 500 mg, iv administered as 2-h infusion every 8 h after 4 hrs
Staphylococcus aureus [13] = assay: Antibacterial activity against methicillin-susceptible Staphylococcus aureus clinical isolates; type: functional
Outline: as §1

Homo sapiens = assay: Volume of distribution in central compartment of healthy human at 500 mg, iv administered as 2-h infusion every 8 h; conditions: in vivo
[14] = Drug level in epithelial lining fluid of healthy human at 500 mg, iv administered as 2-h infusion every 8 h after 6 hrs; conditions: read-out: Drug uptake
[15] = AUC in plasma of mouse; type: ADME, cell-free
Outline: as §2

[16] = AUC in plasma of healthy human at 500 mg, iv administered as 2-h infusion every 8 h
[17] = Clearance in healthy human at 500 mg, iv administered as 2-h infusion every 8 h; conditions: in vivo
[18] = Drug level in epithelial lining fluid of healthy human at 500 mg, iv administered as 2-h infusion every 8 h after 4 hrs; conditions: read-out: Drug uptake
Staphylococcus aureus [19] = assay: Antibacterial activity against hospital-acquired methicillin-resistant Staphylococcus aureus clinical isolates; type: functional
Outline: as §1

## Nc1nc(/C(=N/O)C(=O)N[C@@H]2C(=O)N3C(C(=O)O)=C(/C=C4\CCN([C@@H]5CCNC5)C4=O)CS[C@H]23)ns1 [CEFTOBIPROLE]
[1]
  concentration at 6 h: 6910 ng/mL
[2]
  fraction unbound: 0.81
Staphylococcus aureus [3]
  MIC: 1 µg/mL (≈ 1.87 µM)
[4]
  concentration at 2.5 h: 2550 ng/mL
[5]
  concentration at 8 h: 3650 ng/mL
[6]
  concentration at 8 h: 1510 ng/mL
[7]
  fraction unbound: 0.81
[8]
  AUC: 25200 ng·h/mL
[9]
  concentration at 2.5 h: 17700 ng/mL
[10]
  AUC: 46000 ng·h/mL
[11]
  Vd: 39.1 L
[12]
  concentration at 4 h: 12800 ng/mL
Staphylococcus aureus [13]
  MIC: 0.25 µg/mL (≈ 0.468 µM)
Homo sapiens
  Vd: 2.849 L
[14]
  concentration at 6 h: 4580 ng/mL
[15]
  AUC: 68800 ng·h/mL
[16]
  AUC: 98700 ng·h/mL
[17]
  CL/F: 86 mL/min
[18]
  concentration at 4 h: 2000 ng/mL
Staphylococcus aureus [19]
  MIC: 0.5 µg/mL (≈ 0.935 µM)
